# Most compounds without a hit are left out; they make up all but 2.9% or so of the library.
# CHO-K1 Ca antag = counter-screen for M1 antagonists: effect in parental CHO-K1 cells; ATP-induced calcium, Fluo-8 fluorescence; inhibition, % at 3 µM; 360,000 compounds, 0.6% hits;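 active means inhibition above a per-plate cutoff, the plate's mean sample inhibition plus 3 SD, cut at about 24% in these data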;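 further: 0% = DMSO plus EC80 ATP and 100% = DMSO alone without ATP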
# CHO-K1 Ca PAM = nonselective activator or artifact in parental CHO-K1 calcium assay. ATP EC20, Fluo-8 calcium fluorescence; 0% at ATP EC20, 100% at ATP max. 360,000 compounds, 0.02% hits. AID 602247. activation, % at 3 µM;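 active means activation above the run cutoff, the mean activation of all test compounds plus 3 SD, cut at about 40% in these data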;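 further: peak over basal fluorescence ratio in a 140 s read after ATP addition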
# CHO parental Ca = counter-screen: ATP calcium response change in parental CHO cells. parental CHO-K1, ATP-induced calcium, Fluo-8 fluorescence. inhibition, % at 5.6 µM. 330,000 compounds, 0.63% hits. AID 463079;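 active means inhibition above that plate's mean sample inhibition plus 3 SD, cut at about 26% in these data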;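 further: 0% = ATP-challenged DMSO wells and 100% = DMSO wells without ATP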
#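 Material: Parental CHO cells | Reagent: ATP | Compound dosing: Single nominal dose of 5.6 µM per compound | Detection: Intracellular calcium via Fluo-8 no-wash fluorescent dye | Read-out: % inhibition of ATP-induced calcium mobilization | Benchmarks: Low control ATP plus DMSO, high control DMSO only | Replicates: Singlicate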
# CHO-K1 Ca ag = counter-screen for M1 agonists: effect in parental CHO-K1 cells | AID 602248 | 360,000 compounds, 0.48% hits | activation, % at 3 µM | Fluo-8 calcium fluorescence; scaled to maximal ATP response, vehicle zero; in the data active means activation above about 15%;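 further: untransfected CHO-K1 host cells lacking M1 receptor as counterscreen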
# OX1R antag-1 = human HCRTR1 antagonism; inhibition, % at 5 µM; CHO/OX1R cells, Fluo-8 calcium fluorescence, orexin A; 330,000 compounds, 0.43% hits; AID 434989;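 active means inhibition above its plate's threshold, mean inhibition of all tested compounds on the plate plus 3 SD, cut at about 37% in these data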;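 further: 0% = orexin A challenge wells and 100% = SB-334867-A antagonist wells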
# Target sequence (O43613 whole entry, looked up): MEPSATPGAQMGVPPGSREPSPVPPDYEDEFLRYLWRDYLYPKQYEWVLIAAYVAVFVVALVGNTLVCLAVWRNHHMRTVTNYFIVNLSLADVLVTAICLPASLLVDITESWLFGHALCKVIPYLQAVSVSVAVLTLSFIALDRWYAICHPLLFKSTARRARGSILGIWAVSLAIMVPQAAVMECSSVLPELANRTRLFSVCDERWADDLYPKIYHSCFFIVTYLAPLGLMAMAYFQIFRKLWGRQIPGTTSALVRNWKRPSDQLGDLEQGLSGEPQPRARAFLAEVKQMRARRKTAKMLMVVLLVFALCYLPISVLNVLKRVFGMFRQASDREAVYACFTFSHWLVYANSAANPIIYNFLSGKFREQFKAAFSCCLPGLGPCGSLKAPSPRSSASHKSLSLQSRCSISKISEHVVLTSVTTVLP
# OX1R antag-2 = blocks the human orexin 1 receptor; O43613; OX1R-expressing cells, FRET antagonist read-out; inhibition, % at 6.6 µM; 330,000 compounds, 1.8% hits; AID 485270; in the data active means inhibition mostly above about 38%, no sharp cut-off; inactive means mostly below about 40%;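 further: 0% = agonist challenge alone and 100% = reference antagonist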
# Active calls of the source: *; . = not tested or not shown.
SMILES,CHO-K1 Ca antag,CHO-K1 Ca PAM,CHO parental Ca,CHO-K1 Ca ag,OX1R antag-1,OX1R antag-2
COCCNC(=O)C(c1ccc(F)cc1)N(CCOC)C(=O)CCC(=O)Nc1ccccn1 (stereo unspecified),-6.0,15.3,4.1,0.9,-10.3,4.8
FC(F)(F)c1cc(CCN2CCNC[C@@H]2CC2CCCCC2)cc(C(F)(F)F)c1,-15.8,20.2,51.2*,-0.5,11.8,-5.6
O=C(N/N=C/c1ccc(-c2ccc([N+](=O)[O-])cc2)o1)c1cccnc1,-13.1,21.8,-28.3,5.5,-15.8,30.5
CC(=O)c1ccc(N2CCN(C3CCC(C(C)(C)C)CC3)CC2)cc1 (stereo unspecified),6.3,-23.9,-20.1,-0.3,-25.9,9.4
CC(NC(=O)c1cc2c(=O)n3ccccc3nc2n(CC2CCCO2)c1=N)c1ccccc1 (stereo unspecified),-15.6,1.7,-9.2,1.0,-19.0,36.9*
Cc1cc(S(=O)(=O)NCCCN2CCOCC2)ccc1Br,-9.7,6.8,-6.2,0.6,-32.8,2.2
CCOC(=O)N1CCN(c2nc(-c3cccs3)nc3ccccc23)CC1,-3.9,-0.2,-25.8,0.7,21.9,74.5*
Cc1cc(=O)[nH]c(SCC(=O)c2ccc(F)c(C)c2)n1,-5.9,12.2,-16.8,1.1,-1.4,2.3
COc1ccccc1C(=O)Nc1ccc(Br)cc1C,-21.0,26.6,-29.2,0.3,-46.7,40.2
Fc1ccc(C2=CC(c3ccco3)n3ncnc3N2)cc1 (stereo unspecified),-4.3,13.2,4.0,4.5,-9.8,18.4
CC(C)CCNC(=O)C1CC(c2ccc(C(F)(F)F)cc2)=NO1 (stereo unspecified),-7.9,10.9,52.4*,6.2,-4.5,52.5
Cc1cc(F)ccc1-c1cc(C(=O)NCc2ccc(C(F)(F)F)cc2)[nH]n1,3.1,25.8,.,16.2*,.,.
O=C1CCC(C(=O)N2CCCC(C(=O)c3ccc4c5c(cccc35)CC4)C2)=NN1 (stereo unspecified),-10.6,16.9,-9.6,0.8,-16.5,5.2
O=C(Nc1ccc(F)cc1)Nc1cnccn1,-8.7,13.4,1.1,1.6,-6.0,4.5
CCOC(=O)C1CCN(CCC(=O)Nc2cccc(Cl)c2)CC1,-2.0,15.4,-11.8,1.7,-20.1,22.5
COc1ccc(OCC(=O)Nc2ccc(N3CCN(C(=O)c4ccccc4)CC3)c(Cl)c2)cc1,24.9*,-23.4,43.4*,14.6,18.0,22.7
COc1cccc2cc(C(=O)CS(=O)(=O)c3ccc(Cl)cc3)c(=O)oc12,-9.5,13.1,-15.9,1.4,-18.5,42.7*
Cc1c(OC(C)C(=O)NCc2cccnc2)ccc2c3c(c(=O)oc12)CCCC3 (stereo unspecified),57.6*,-5.4,-27.6,3.6,-28.9,9.7
O=C(Nc1ccc(Cl)cc1)Nc1nc(-c2ccccc2O)cs1,15.3,-9.0,73.9*,16.6*,41.2*,46.2
O=C(Nc1ccccc1)Nc1nc(-c2ccccc2)cs1,23.2,-7.3,6.5,9.4,21.5,4.5
Cc1ccc(C)c(N/C(N)=N/c2nc(C)cc(C)n2)c1,35.1*,-12.6,25.6,26.9*,70.0*,9.2
C=CCNC(=S)Nc1cccc2ccccc12,-21.5,22.4,-7.3,0.3,-2.7,4.9
CCCCN(CC)C(=O)c1cc2cc3ccc(OC)cc3nc2o1,25.1*,-19.6,-16.0,0.8,-33.1,37.3
COc1ccccc1NC(=S)NCCSc1ccc(Cl)cc1,8.2,10.3,-18.1,-0.4,-11.6,26.9
O=c1c2ccccc2nc2c3ccccc3cnn12,-13.7,4.4,-9.8,0.5,-18.6,41.2*
SMILES,CHO-K1 Ca antag,CHO-K1 Ca PAM,CHO parental Ca,CHO-K1 Ca ag,OX1R antag-1,OX1R antag-2
c1ccc(-c2c(-c3ccccc3)n(Cc3ccco3)c3ncnc(NCCCn4ccnc4)c23)cc1,-13.8,18.9,27.7,2.5,21.1,53.5*
Cc1noc(C)c1C(c1ccccc1)S(=O)(=O)c1ccccc1 (stereo unspecified),28.4*,-11.2,-13.9,0.3,-18.6,10.5
COC(=O)C(Cc1c[nH]c2ccccc12)NC(=O)c1ccc2nc[nH]c2c1 (stereo unspecified),-3.3,4.0,.,2.4,.,.
O=C(COC(=O)c1ccc([N+](=O)[O-])s1)NCCc1ccccc1,-10.2,8.1,-12.1,0.7,-9.8,27.2*
Cc1ccc(S(=O)(=O)N2CCN(C(=O)COC(=O)c3ccc(O)cc3)CC2)c(C)c1,26.9*,-19.7,-16.6,1.1,-22.5,7.0
Cc1cccc(NC(=O)CSCC(=O)N2CCN(c3cccc(C(F)(F)F)c3)CC2)c1,-18.7,14.1,-24.0,3.6,20.0,30.1*
OCCc1ccc(O)cc1,6.0,9.0,0.5,1.4,-12.0,10.4
O=C(NCCc1ccccc1)c1nc(-c2cccs2)no1,26.3*,4.0,-2.2,0.2,-19.2,14.7
Cc1ccc(S(=O)(=O)NCCNc2ccc(Br)c(C)c2)cc1,-4.5,2.8,37.4*,5.5,25.1,12.9
Cc1c(Cl)cccc1NC(=S)NCCc1ccccn1,-15.8,29.1,-4.7,1.5,-14.3,3.3
CCCCN(C)c1c(C)nc2ccc(C(=O)NCCOc3ccc(OC)cc3)cn12,29.6*,-13.5,.,13.9,.,.
COc1ccc(NC(=O)C2Cc3c(-c4cccc(C(C)=O)c4)ccnc3O2)cc1OC (stereo unspecified),23.9*,-16.5,.,2.4,.,.
O=C(Nc1cccc(-n2cnnn2)c1)c1ccc(Cl)cc1Cl,-1.6,-17.0,-18.7,0.6,-10.9,14.1
O=C(CCS(=O)(=O)Cc1ccccc1)Nc1ncc([N+](=O)[O-])s1,-2.5,22.2,-2.3,1.7,-14.9,49.2*
COc1ccc(CN(Cc2ccccn2)C(=O)CN2C(=O)COc3ccccc32)cc1,-7.5,14.1,-22.1,5.0,-27.1,19.7
CC1CCC(NC(=O)COC(=O)CSc2ccc(C(N)=O)cc2[N+](=O)[O-])CC1 (stereo unspecified),-11.8,23.9,0.7,0.1,-12.6,50.6
COc1ccc2c(c1)Cc1sc(NC(=O)c3cccs3)nc1-2,0.0,9.9,-20.6,0.9,-5.4,67.9*
CN(CC(=O)NCc1ccccc1)CC(=O)Nc1ccc(Cl)c(C(F)(F)F)c1,-6.9,12.7,-4.2,13.2,5.8,11.5
Cc1nc2ccc(N=NC3=C(O)CCCC3=O)cc2s1,-5.3,11.9,-8.7,-0.1,-1.9,29.6
CCOC(=O)C1CCCN(C(=O)Cc2ccc(OC)c(OC)c2)CC1 (stereo unspecified),25.6*,-15.7,.,0.6,.,.
O=C1NCCCC1C(=O)N/N=C/c1ccc([N+](=O)[O-])cc1 (stereo unspecified),-13.7,13.5,-6.2,-0.3,-12.2,53.6*
O=C1c2ccccc2-c2nnc(-c3ccc(O)cc3)cc21,-1.5,11.6,-8.6,1.3,4.2,4.3
CCSc1nsc(NC(=O)Nc2cccc(OC)c2)n1,12.9,5.2,43.5*,17.0*,28.7,51.7*

# High-throughput results (PubChem BioAssay)
